{"source": "ChEMBL document CHEMBL1149898", "about": "“A biaryl xanthone derivative having axial chirality from Penicillium vinaceum” (J Nat Prod, 2008)", "key": {"Paracentrotus lividus": {"tested_on": "Paracentrotus lividus", "test": "Inhibition of sea urchin egg fertilization by sea urchin sperm assessed as inhibition of divided eggs by light microscopy", "type": "functional, organism-based", "in_short": "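Eggs were rinsed, filtered and diluted in artificial seawater to 2000 eggs/mL. \"Dry\" sperm was diluted 1:50 in ASW, and 10 µL was added per 1 mL eggs at 20 °C. Compounds were in DMSO at 50 µg/mL, with DMSO-only controls. Eggs were cultured at room temperature with gentle agitation, and percent divided eggs was scored by light microscopy 30 min post-fertilization.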"}, "Bacillus subtilis": {"tested_on": "Bacillus subtilis", "test": "Antibacterial activity against Bacillus subtilis by disk diffusion test", "type": "functional, organism-based", "in_short": "(§1)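 Bacterial suspensions were grown 2–5 h to a suitable OD, diluted with water and swabbed evenly over agar. After the inoculum dried, disks carrying 10, 50, 100 and 200 µg of compound were applied. Plates were incubated overnight, and zone diameters around the disks were measured.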"}, "Staphylococcus aureus": {"tested_on": "Staphylococcus aureus", "test": "Antibacterial activity against Staphylococcus aureus by disk diffusion test", "type": "functional, organism-based", "in_short": "as §1"}, "Saccharomyces cerevisiae": {"tested_on": "Saccharomyces cerevisiae", "test": "Antifungal activity against Saccharomyces cerevisiae after 18 to 24 hrs by disk diffusion test", "type": "functional, organism-based", "in_short": "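Diluted yeast inoculum was spread on 90 mm agar plates supplemented with 2% glucose and dried for 5–15 min. Disks loaded with 10, 50, 100 and 200 µg of compound were placed on top. Plates were incubated 18–24 h at 28 °C, then inhibition zone diameters were measured.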"}, "[1]": {"tested_on": "Agrobacterium tumefaciens", "test": "Antitumor activity against Agrobacterium tumefaciens-induced 10 ppm crown gall tumor in potato tubers at […] after 21 days by crown gall tumor potato disk test", "type": "functional", "in_short": "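Potato tubers were surface-sterilized in 1% NaOCl for 20 min and cut into 5 mm disks, 10 per 2% agar plate. A 48 h Agrobacterium tumefaciens culture, mixed with compound in DMSO at 10 or 100 µg/mL, was applied to each disk. Plates were kept at 28 °C for 21 days. Tumors per disk were counted; % inhibition = 100 − (mean tumors sample/mean control)×100.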"}, "Escherichia coli": {"tested_on": "Escherichia coli", "test": "Antibacterial activity against Escherichia coli by disk diffusion test", "type": "functional, organism-based", "in_short": "as §1"}}, "note": "Activity calls are given as the source filed them. No cut-off for these calls is given here.", "data": [{"smiles": "CC(=O)c1cc2c(=O)c3c(C(=O)O)c(O)c(O)cc3oc2c(C(C)=O)c1C1COc2cc(O)c(O)c(C(=O)O)c2C1=O", "note": "(stereo not drawn)", "values": [{"measurement": "IC50", "setting": "Paracentrotus lividus", "value": 0.71, "unit": "µg/mL"}, {"measurement": "Activity", "setting": "Bacillus subtilis", "value": "inactive"}, {"measurement": "Activity", "setting": "Staphylococcus aureus", "value": "inactive"}, {"measurement": "Activity", "setting": "Saccharomyces cerevisiae", "value": "inactive"}, {"measurement": "inhibition (INH)", "setting": "[1]", "value": 12, "unit": "%"}, {"measurement": "Activity", "setting": "Escherichia coli", "value": "inactive"}]}, {"smiles": "CC(=O)c1cc2c(=O)c3c(C(=O)O)c(O)c(O)cc3oc2c(C(C)=O)c1-c1coc2cc(O)c(O)c(C(=O)O)c2c1=O", "note": "[VINAXANTHONE]", "values": [{"measurement": "IC50", "setting": "Paracentrotus lividus", "value": 0.12, "unit": "µg/mL"}, {"measurement": "Activity", "setting": "Bacillus subtilis", "value": "inactive"}, {"measurement": "Activity", "setting": "Staphylococcus aureus", "value": "inactive"}, {"measurement": "Activity", "setting": "Saccharomyces cerevisiae", "value": "inactive"}, {"measurement": "inhibition (INH)", "setting": "[1]", "value": 67, "unit": "%"}, {"measurement": "Activity", "setting": "Escherichia coli", "value": "inactive"}]}, {"smiles": "COc1oc2cc(O)c(O)c(C(=O)O)c2c(=O)c1-c1c(C(C)=O)cc2c(=O)c3c(C(=O)O)c(O)c(O)cc3oc2c1C(C)=O", "values": [{"measurement": "IC50", "setting": "Paracentrotus lividus", "value": 0.05, "unit": "µg/mL"}, {"measurement": "Activity", "setting": "Bacillus subtilis", "value": "inactive"}, {"measurement": "Activity", "setting": "Staphylococcus aureus", "value": "inactive"}, {"measurement": "Activity", "setting": "Saccharomyces cerevisiae", "value": "inactive"}, {"measurement": "inhibition (INH)", "setting": "[1]", "value": 72, "unit": "%"}, {"measurement": "Activity", "setting": "Escherichia coli", "value": "inactive"}]}]}
